A selection: hits, their analogues and other compounds. The true share with any hit is near 3.1%.
MEKK2 WT-MEK5 – raises or lowers MEK5 binding to wildtype human MEKK2 PB1 domain; Q9Y2U5; bead flow cytometry, Alexa488-MEK5 binding to MEKK2 WT; actives lie on both sides; binding response (% of control), % at 10 µM; actives 1.1% (n = 290,000); AID 1531; in the data active means binding response below about 67% or above about 130%
PREPL inhibitor – inhibitors of human prolyl oligopeptidase-like enzyme PREPL | Q4J6C6 | recombinant PREPL, fluorescence polarization activity-based probe | actives 0.68% (n = 320,000) | inhibition, % at 5.96 µM; in the data active means inhibition above about 43%
Target sequence (Q4J6C6 whole entry, looked up): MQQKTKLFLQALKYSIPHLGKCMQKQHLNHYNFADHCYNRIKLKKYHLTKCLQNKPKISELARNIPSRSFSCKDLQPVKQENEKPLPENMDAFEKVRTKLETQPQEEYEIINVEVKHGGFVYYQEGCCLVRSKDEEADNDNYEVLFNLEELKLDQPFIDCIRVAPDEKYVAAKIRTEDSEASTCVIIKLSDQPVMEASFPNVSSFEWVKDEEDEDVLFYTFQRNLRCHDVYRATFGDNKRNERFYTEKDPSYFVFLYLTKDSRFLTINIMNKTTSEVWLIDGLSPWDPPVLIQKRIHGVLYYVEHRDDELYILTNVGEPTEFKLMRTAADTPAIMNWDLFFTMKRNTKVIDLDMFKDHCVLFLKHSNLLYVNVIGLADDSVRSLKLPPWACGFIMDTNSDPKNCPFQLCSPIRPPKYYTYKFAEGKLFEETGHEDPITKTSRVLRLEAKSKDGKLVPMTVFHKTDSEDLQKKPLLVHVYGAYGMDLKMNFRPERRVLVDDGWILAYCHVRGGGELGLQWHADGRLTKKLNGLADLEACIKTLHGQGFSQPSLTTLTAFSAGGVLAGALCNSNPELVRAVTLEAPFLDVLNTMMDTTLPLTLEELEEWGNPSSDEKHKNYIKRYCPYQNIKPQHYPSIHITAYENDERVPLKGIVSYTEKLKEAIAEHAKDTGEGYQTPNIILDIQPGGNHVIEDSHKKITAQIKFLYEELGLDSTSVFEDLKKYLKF
MEKK3 PB1 HTS – raises or lowers MEK5 binding to the human MEKK3 PB1 domain | Q99759 | bead-based flow cytometry, Alexa488-MEK5 binding to MEKK3; actives lie on both sides; 0 = blocked by unlabeled MEK5, 100 = vehicle | binding response (% of control), % at 10 µM | actives 1.4% (n = 290,000) | AID 1529;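 active means binding response more than 3 SD above or below the average of its plate-row segment, actives on both sides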;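 further: Alexa488 bead fluorescence after subtracting the streptavidin-only scavenger bead signal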
UBC13 polyUb – blocks human UBC13 polyubiquitin chain formation | P61088 | inhibition, % at 20 µM | actives 0.47% (n = 330,000) | AID 485273 | TR-FRET; in the data active means inhibition above about 45%, passing the limit was not always enough
Apaf1 inhib – inhibitors of human Apaf-1 apoptosome; inhibition, % at 20 µM; reconstituted apoptosome caspase-3 activity, DEVD-Rh110 fluorescence; AID 489030; actives 0.71% (n = 330,000); active means inhibition of at least 40% at 20 µM
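Material: biochemical Apaf-1 apoptosome reconstitution. Medium: Hepes buffer, pH 7.5. Also added: cytochrome c activation, bis-DEVD rhodamine 110 substrate. Timing: 30 min compound preincubation, 50 min activation, room temperature. Measured by: rhodamine 110 fluorescence at Ex 480/Em 540 nm.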
MEKK2mut PB1 HTS – signal of MEK5 binding to mutant human MEKK2 PB1 domain; bead flow cytometry, Alexa488-MEK5 binding to MEKK2 mutant; percent response, % at 10 µM; actives 0.35% (n = 290,000); in the data active means percent response above about 24%, passing the limit was not always enough
MEKK2wt confirm – raises or lowers MEK5 binding to wildtype human MEKK2, retest | shares compounds with MEKK3 PB1 HTS | bead flow cytometry, Alexa488-MEK5 binding to MEKK2 WT; actives lie on both sides | binding response (% of control), % at 10 µM | actives 2.4% (n = 5,900) | AID 1892; in the data active means binding response below about 16% or above about 210%; inactive means in between
MEKK2mut confirm – signal of MEK5 binding to mutant human MEKK2, retest; bead flow cytometry, Alexa488-MEK5 binding to MEKK2 mutant; percent response, % at 10 µM; actives 2% (n = 5,900); shares compounds with MEKK3 PB1 HTS; in the data active means percent response mostly above about 71%, no sharp cut-off; inactive means mostly below about 38%;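 further: higher means compound restores mutant binding toward wildtype level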
MEKK3 confirm – confirmation of inhibitors of MEK5 binding to human MEKK3. shares compounds with MEKK3 PB1 HTS. binding response (% of control), % at 10 µM. actives 1.8% (n = 5,900). bead flow cytometry, Alexa488-MEK5 binding to MEKK3; stronger effect = lower value;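 active means binding response below 72% of control, or above a set upper limit, though filed actives all read lower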
Numbers stand for hits; 0 = inactive; - = not tested or not shown; [ ] = remark or other dose.

SMILES	MEKK2 WT-MEK5	PREPL inhibitor	MEKK3 PB1 HTS	UBC13 polyUb	Apaf1 inhib	MEKK2mut PB1 HTS	MEKK2wt confirm	MEKK2mut confirm	MEKK3 confirm
CC(C(=O)NC1CCCC1)N1CCN(Cc2ccccc2)CC1 (centres undefined)	0	0	140.0	0	0	0	0	0	0
COc1ccccc1NS(=O)(=O)c1cc(NC(=O)c2cnccn2)ccc1N1CCOCC1	0	0	58[inhibitor]	0	0	0	0	0	0
Fc1ccccc1NC(=S)N1CCN(Cc2ccccc2)CC1	0	0	139.0	0	0	0	0	0	0
O=C(C[n+]1cc(-c2ccccc2)n2c1CCC2)Nc1nc(-c2ccc(F)cc2)cs1	181	0	0	0	0	0	0	0	0
CC12CCC(C(=O)NCc3ccc4c(c3)OCO4)(C(=O)C1=O)C2(C)C (centres undefined)	0	0	0	0	0	0	-	-	-
CC(C)NC(=O)C(=O)Nc1cc2c3c(c1)C(C)C(=O)N3CCC2 (centres undefined)	0	0	0	0	0	0	-	-	-
Cn1c(=O)c2cc(S(=O)(=O)NC(Cc3ccccc3)C(=O)NCC3CCCO3)ccc2n(C)c1=O (centres undefined)	0	0	138	0	0	0	0	0	0
COc1ccccc1C(=O)NCC(=O)OC(C)C(=O)N1CCOCC1 (centres undefined)	-	0	-	0	0	-	-	-	-
O=C(/C(=N\Nc1ccccc1)Sc1nnnn1-c1ccccc1)c1ccccc1	0	0	138	0	0	0	0	0	0
Cc1c(C(=O)N(CC(C)C)c2c(N)n(Cc3ccccc3)c(=O)[nH]c2=O)sc2nc3n(c(=O)c12)CCC3	-	0	-	0	0	-	-	-	-
CCN(CC(=O)NC)S(=O)(=O)c1ccc(Br)cc1	0	0	0	0	0	24	0	0	0
Cc1ccc(C2=NN(S(C)(=O)=O)C(c3ccc4c(c3)OCO4)C2)cc1 (centres undefined)	-	0	10.0[inhibitor]	0	0	0	0	0	0
CC(=O)c1cccc(N/C=C\C(=O)c2ccc(C)cc2)c1	0	0	135.0	-	-	0	0	0	0
CNC(C)C(=O)NC(C(=O)N1CCCC1C(=O)Nc1ccc2ncccc2c1)C(C)C (centres undefined)	-	0	-	0	0	-	-	-	-
Cc1cccc(NC(=O)CNC(=O)Cc2ccc3c(c2)OCCO3)c1C	-	0	-	0	0	-	-	-	-
O=C(COC(=O)c1ccc(S(=O)(=O)N2CCc3ccccc3C2)cc1)NC1CCS(=O)(=O)C1 (centres undefined)	0	0	50[inhibitor]	0	0	0	0	0	0
COc1ccc(C2/C=C\CN(C(=O)C3CCCC3)[C@H](Cc3ccccc3)C(=O)N2Cc2ccc(F)cc2)cc1 (some centres undefined)	151	0	133	0	0	0	0	0	0
CC1CCCC(NC(=O)COC(=O)c2ccccc2[N+](=O)[O-])C1C (centres undefined)	0	0	0	0	0	0	-	-	-
CN(Cc1ccco1)C(=O)c1ccc(OC2CCN(Cc3ccccn3)CC2)cc1	0	0	0	0	0	0	-	-	-
Cc1ccc(C(C(=O)NC2CCCC2)N(C(=O)CNC(=O)c2cccs2)c2cccnc2)o1 (centres undefined)	0	0	71[inhibitor]	0	0	0	0	0	0
N#CC1=C(N)NC(SCc2ccc(F)cc2)=C(C#N)C12CCCCC2	0	0	82[inhibitor]	0	0	0	0	0	0
O=C(COC(=O)CCC(=O)c1ccc(F)cc1)NCc1ccco1	0	0	74[inhibitor]	0	0	0	0	0	0
Cc1ccc(-c2csc(NC(=O)C[n+]3cc(-c4ccccc4)n4c3CCC4)n2)cc1	167	0	0	0	0	0	0	0	0
CCOc1ccccc1CN1CCN(Cc2c[nH]c3ccccc23)CC1CCO (centres undefined)	134.0	-	0	0	0	0	0	0	0
CCCCn1c(N)c(N(CC(C)C)C(=O)c2ccc(Cl)c(S(=O)(=O)N3CCCC3)c2)c(=O)[nH]c1=O	-	0	-	0	0	-	-	-	-
SMILES	MEKK2 WT-MEK5	PREPL inhibitor	MEKK3 PB1 HTS	UBC13 polyUb	Apaf1 inhib	MEKK2mut PB1 HTS	MEKK2wt confirm	MEKK2mut confirm	MEKK3 confirm
COc1cccc(-n2cc(CNCc3cn(C)nc3-c3ccccc3F)cn2)c1	0	0	0	0	0	0	-	-	-
Cc1cc(C)c(NC(=O)C2CCCN2CCOC(=O)c2ccccc2)c(C)c1 (centres undefined)	0	0	142	0	0	0	0	0	0
COc1ccc(N2CC(C(=O)Nc3c(C(N)=O)oc4ccccc34)CC2=O)cc1 (centres undefined)	-	0	-	0	0	-	-	-	-
CCOCCOc1cccc(C(=O)NC(c2ccccc2)c2ccccc2)c1	0	0	0	0	0	0	-	-	-
Cc1cc(C)c(NC(=O)C2CCCN2C(=O)NC2CCCCC2)c(C)c1 (centres undefined)	0	0	125	0	0	0	0	0	0
CC(C)(C)c1ccc(C(=O)OCC(=O)Nc2sc3c(c2C#N)CCC3)cc1	0	0	132	0	0	0	0	0	0
COc1cc(NC(=O)c2ccccc2Cl)c2ncccc2c1	0	0	0	0	0	26	0	0	0
COC(=O)n1ccc(C(=O)Nc2ccccc2F)n1	3.0[inhibitor]	0	3.0[inhibitor]	0	0	0	0	0	0
COc1ccc(OC)c(-c2nc(C(=O)NCCCN3CCOCC3)cc3c2[nH]c2ccccc23)c1	0	0	0	0	0	0	-	-	-
CCc1ccc(N2CC(C(=O)N/N=C/c3ccccc3)CC2=O)cc1 (centres undefined)	-	0	-	0	0	-	-	-	-
O=C1NC2(CCCC2)N=C1c1ccc(F)cc1	0	0	122.0	0	0	0	0	0	0
O=C(COC(=O)c1ccc2ncsc2c1)Nc1ccccc1Cl	-	0	-	0	0	-	-	-	-
CN(C(=O)CSc1nnc(-c2ccccc2F)n1N)C1CCCCC1	-	0	-	0	0	-	-	-	-
Cn1c(=O)[nH]c(=O)c2c1nc(SCCO)n2CCCc1ccccc1	0	0	0	0	0	0	-	-	-
FC(F)(F)c1cc(CCN2C(=S)NC[C@@H]2Cc2ccccc2)cc(C(F)(F)F)c1	0	0	0	0	0	0	-	-	-
CC(C)Cc1ccc(CN2CCCC(NC(=O)CCN3CCCCC3=O)C2)cc1 (centres undefined)	0	0	0	0	0	0	-	-	-
O=S(=O)(/N=C(/c1ccccc1)N1CCOCC1)c1ccc(F)cc1F	-	0	-	0	0	-	-	-	-
O=c1c(Cl)c(Cl)cnn1-c1ccccc1	0	-	133.0	-	-	0	0	0	0
Cc1cc(C(=O)N2CCN(S(=O)(=O)c3ccc(C)c(C)c3)CC2)no1	-	-	-	0	0	-	-	-	-
